The text below walks through data of publication PMC3475257 (The FASEB Journal, 2012).

For this test, the system named is fully infectious HXB2 HIV‐1. The experiment in a line: HXB2 virus infectivity assay. The class given is cell-based. The note with it: up to 1 μM, TZM‐bl cells. The essentials: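 TZM-bl reporter cells were seeded at 2×10^4 cells/well in 10% serum DMEM and left to adhere 18-24 h at 37°C. Medium was then swapped for serum-free DMEM containing 40 μg/ml DEAE-dextran. Test compound was added, followed by concentrated HXB2 stock diluted in the same medium. Infection ran 18 h at 37°C, with a luciferase (Steady-Glo) read-out.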

Regarding `CCCCCCCCCCCCCCC[C@@H](O)[C@@H](N)CO` [sphinganine, D‐erythrodihydrosphingosine], the “Effect of sphinganine alone on viral infectivity” value is reported as “did not affect viral infectivity”.
